ChEMBL document CHEMBL4007413, “Replacing d-Glucosamine with Its l-Enantiomer in Glycosylated Antitumor Ether Lipids (GAELs) Retains Cytotoxic Effects against Epithelial Cancer Cells and Cancer Stem Cells” (J Med Chem, 2017)
Calls of active or inactive are those of the source. The calls are words filed in the database; no cut-off is given here.

What was measured:
BT-474 [1] = experiment: Disruption of cancer stem cells spheroids derived from human BT474 cells at >=7.5 uM after 3 days by microscopic analysis; format: functional, cell-based
Summary of the method: (§1)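 Cancer stem cells were isolated from BT-474 by ALDH1 activity. Equal numbers were seeded in ultra-low-adhesion wells and grown to spheroids. Spheroids were then incubated with or without compounds for 3 days. Spheroid integrity was assessed by light microscopy (×10). Viability was measured in parallel by MTS.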

MDA-MB-231 [2] = experiment: Cytotoxicity against human MDA-MB-231 cells assessed as decrease in cell viability after 48 hrs by MTS assay; format: functional; conditions: MDA-MB-231, 48 h
Summary of the method: (§2)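 Cells were seeded at equal numbers and, after 24 h, exposed to compounds (0–30 µM) for 48 h. MTS reagent (20% v/v) was then added for 1–4 h, and OD490 was read. Cell-free medium wells served as blanks. Media were DMEM/F12 + 10% FBS for BT-474; DMEM + 10% FBS for DU-145 and MDA-MB-231; and DMEM + 10% FBS + 2.5% horse serum for MiaPaCa-2. Values are mean ± SD, n=6.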

Erythrocyte = experiment: Induction of hemolysis in sheep erythrocytes at 30 uM after 30 mins by spectrophotometric analysis; format: functional, Ovis aries
JIMT-1 [3] = experiment: Cytotoxicity against human JIMT1 cells assessed as decrease in cell viability up to 8 uM after 48 hrs in absence of pan-caspase inhibitor QVD-OPh by MTS assay; format: functional, cell-based
Summary of the method: (§3)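 DU-145 and JIMT-1 cells (DMEM + 10% FBS) were treated with compounds with or without the pan-caspase inhibitor QVD-OPh (40 µM). Viability was read by MTS: cells were seeded, treated 24 h later for 48 h, given MTS (20% v/v) for 1–4 h, and read at OD490 against cell-free blanks.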

DU-145 [4] = experiment: Cytotoxicity against human DU145 cells assessed as decrease in cell viability up to 8 uM after 48 hrs in absence of pan-caspase inhibitor QVD-OPh by MTS assay; format: functional, cell-based; summary of the method: as §3
DU-145 [5] = experiment: Cytotoxicity against human DU145 cells assessed as decrease in cell viability after 48 hrs by MTS assay; format: functional; conditions: DU-145, 48 h; summary of the method: as §2
BT-474 [6] = experiment: Cytotoxicity against human BT474 cells assessed as decrease in cell viability after 48 hrs by MTS assay; format: functional; conditions: BT-474, 48 h; summary of the method: as §2
JIMT-1 [7] = experiment: Cytotoxicity against human JIMT1 cells assessed as decrease in cell viability up to 8 uM after 48 hrs in presence of pan-caspase inhibitor QVD-OPh by MTS assay; format: functional, cell-based; summary of the method: as §3
MIA PaCa-2 [8] = experiment: Cytotoxicity against human MIAPaCa2 cells assessed as decrease in cell viability after 48 hrs by MTS assay; format: functional; conditions: MIA PaCa-2, 48 h; summary of the method: as §2
DU-145 [9] = experiment: Cytotoxicity against human DU145 cells assessed as decrease in cell viability up to 8 uM after 48 hrs in presence of pan-caspase inhibitor QVD-OPh by MTS assay; format: functional, cell-based; summary of the method: as §3
DU-145 [10] = experiment: Cytotoxicity against human DU145 cells assessed as cell death at 7.5 uM after 48 hrs by MTS assay; format: functional
Summary of the method: (§4)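 Equal numbers of cells were plated. After 24 h they were exposed to compounds (0–30 µM) for 48 h, then given MTS reagent (20% v/v) for 1–4 h. OD490 was read against cell-free blank wells; mean ± SD of 6 determinations. Media: BT-474 in DMEM/F12 + 10% FBS; DU-145, JIMT-1 and MDA-MB-231 in DMEM + 10% FBS; MiaPaCa-2 in DMEM + 10% FBS + 2.5% horse serum; PC-3 in F12K + 10% FBS; all with penicillin/streptomycin.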

BT-474 [11] = experiment: Cytotoxicity against cancer stem cells derived from human BT474 cells assessed as cancer stem cell death at 7.5 uM after 3 days by MTS assay; format: functional
Summary of the method: (§5)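 CSCs were isolated from BT-474 using ALDH1 activity as the stemness marker. They were grown in ultra-low adhesion wells for 4 days to form spheroids. Spheroids were then exposed to compounds (0–20 µM) for 3 days. Viability was read by MTS assay and expressed as % of untreated control.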

DU-145 [12] = experiment: Induction of cell death in human DU145 cells assessed as rounding up of cells at 6 uM after 6 hrs fluorescence microscopic analysis; format: functional, cell-based
Summary of the method: (§6)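 DU-145 cells were incubated with compounds at 6 µM for 6 h. They were then stained with cell-impermeant ethidium homodimer-1 and examined by fluorescence microscopy for cell rounding and red DNA staining. Cells given 0.01% Triton X-100 for 10 min served as the lysis control.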

PC-3 [13] = experiment: Cytotoxicity against human PC3 cells assessed as cell death at 7.5 uM after 48 hrs by MTS assay; format: functional; summary of the method: as §4
BT-474 [14] = experiment: Disruption of cancer stem cells spheroids derived from human BT474 cells at >=5 uM after 3 days by microscopic analysis; format: functional, cell-based; summary of the method: as §1
MIA PaCa-2 [15] = experiment: Cytotoxicity against human MIAPaCa2 cells assessed as cell death at 7.5 uM after 48 hrs by MTS assay; format: functional; summary of the method: as §4
MDA-MB-231 [16] = experiment: Cytotoxicity against human MDA-MB-231 cells assessed as cell death at 7.5 uM after 48 hrs by MTS assay; format: functional; summary of the method: as §4
JIMT-1 [17] = experiment: Induction of membrane lysis in human JIMT1 cells at 4 uM after 6 hrs by EthD-1 staining based fluorescence microscopic analysis; format: functional, cell-based
JIMT-1 [18] = experiment: Cytotoxicity against human JIMT1 cells assessed as cell death at 7.5 uM after 48 hrs by MTS assay; format: functional; summary of the method: as §4
DU-145 [19] = experiment: Induction of membrane lysis in human DU145 cells at 6 uM after 6 hrs by EthD-1 staining based fluorescence microscopic analysis; format: functional, cell-based; summary of the method: as §6
JIMT-1 [20] = experiment: Induction of cell death in human JIMT1 cells assessed as rounding up of cells at 4 uM after 6 hrs by fluorescence microscopic analysis; format: functional, cell-based
BT-474 [21] = experiment: Cytotoxicity against human BT474 cells assessed as cell death at 7.5 uM after 48 hrs by MTS assay; format: functional; summary of the method: as §4
BXPC-3 = experiment: Induction of cell death in human BxPC3 cells assessed as clear large vacuole formation at 5 uM after 4 hrs
[22] = Stability in bovine liver extracts assessed as bovine liver glycosidase mediated compound cleavage by TLC analysis; format: ADME, Bos taurus; conditions: cattle
Summary of the method: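 A bovine liver glycosidase fraction in 0.05 M sodium citrate pH 5.0 was combined with 0.2 M citrate pH 4.4 buffer, substrate (30 mM stock) and Triton X-100 (10% stock) for solubilization. Controls were no enzyme and a β-D-glucose-based GAEL. After 1 h, methanol was added, the mixture was centrifuged, and the supernatant was analysed by TLC. Run in quadruplicate.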

BT-474 [23] = experiment: Disruption of cancer stem cells spheroids derived from human BT474 cells at 20 uM after 3 days by microscopic analysis; format: functional, cell-based; summary of the method: as §1
JIMT-1 [24] = experiment: Cytotoxicity against human JIMT1 cells assessed as cell death at 2 to 25 times CC50 after 48 hrs by MTS assay; format: functional; summary of the method: as §4
BT-474 [25] = experiment: Cytotoxicity against human BT474 cells assessed as cell death at 2 to 25 times CC50 after 48 hrs by MTS assay; format: functional; summary of the method: as §4
BT-474 [26] = experiment: Cytotoxicity against cancer stem cells derived from human BT474 cells assessed as cancer stem cell death at 20 uM after 3 days by MTS assay; format: functional; summary of the method: as §5
DU-145 [27] = experiment: Cytotoxicity against human DU145 cells assessed as cell death at 2 to 25 times CC50 after 48 hrs by MTS assay; format: functional; summary of the method: as §4
PC-3 [28] = experiment: Cytotoxicity against human PC3 cells assessed as cell death at 2 to 25 times CC50 after 48 hrs by MTS assay; format: functional; summary of the method: as §4
MDA-MB-231 [29] = experiment: Cytotoxicity against human MDA-MB-231 cells assessed as cell death at 2 to 25 times CC50 after 48 hrs by MTS assay; format: functional; summary of the method: as §4
MIA PaCa-2 [30] = experiment: Cytotoxicity against human MIAPaCa2 cells assessed as cell death at 2 to 25 times CC50 after 48 hrs by MTS assay; format: functional; summary of the method: as §4

SMILES | CC50 (MDA-MB-231 [2]) [µM] | Activity (Erythrocyte) [%] | Activity (JIMT-1 [3]) | Activity (DU-145 [4]) | CC50 (DU-145 [5]) [µM] | CC50 (BT-474 [6]) [µM] | Activity (JIMT-1 [7]) | CC50 (MIA PaCa-2 [8]) [µM] | Activity (DU-145 [9]) | Activity (DU-145 [10]) [%] | Activity (BT-474 [11]) [%] | Activity (DU-145 [12]) | Activity (PC-3 [13]) [%] | Activity (BT-474 [14]) | Activity (MIA PaCa-2 [15]) [%] | Activity (MDA-MB-231 [16]) [%] | Activity (JIMT-1 [17]) | Activity (JIMT-1 [18]) [%] | Activity (DU-145 [19]) | Activity (JIMT-1 [20]) | also measured
CCCCCCCCCCCCCCCCOC[C@H](CO[C@@H]1O[C@@H](CN)[C@H](O)[C@@H](O)[C@@H]1N)OC | 4 to 11 | <5 | Active | Active | 4 to 11 | 4 to 11 | Active | 4 to 11 | Active | – | – | – | – | – | – | – | – | – | – | – | Activity (BT-474 [1]): Active
CCCCCCCCCCCCCCCCOC[C@H](CO[C@@H]1O[C@H](CN)[C@@H](OCc2ccccc2)[C@H](O)[C@H]1N)OC | 2 to 6 | <5 | – | – | 2 to 6 | 2 to 6 | – | 2 to 6 | – | >95 | >95 | Active | >95 | Active | >95 | >95 | inactive | >95 | inactive | Active | Activity (BT-474 [21]): >95%
CCCCCCCCCCCCCCCCOC[C@H](CO[C@@H]1O[C@@H](CN)[C@H](OCc2ccccc2)[C@@H](O)[C@@H]1N)OC | 2 to 6 | <5 | Active | Active | 2 to 6 | 2 to 6 | Active | 2 to 6 | Active | >95 | >95 | Active | >95 | Active | >95 | >95 | inactive | >95 | inactive | Active | Activity (BXPC-3): Active; Stability [22]: Stable; Activity (BT-474 [21]): >95%
COc1cccc2c1C(=O)c1c(O)c3c(c(O)c1C2=O)C[C@@](O)(C(=O)CO)C[C@@H]3O[C@H]1C[C@H](N)[C@H](O)[C@H](C)O1.Cl [DOXORUBICIN HYDROCHLORIDE] | – | – | Active | Active | – | – | inactive | – | inactive | – | 75 | – | – | – | – | – | – | – | – | – | Activity (BT-474 [23]): inactive; Activity (JIMT-1 [24]): <90%; Activity (BT-474 [25]): <90%; Activity (BT-474 [26]): 72%; Activity (DU-145 [27]): <90%; Activity (PC-3 [28]): <90%; Activity (MDA-MB-231 [29]): <90%; Activity (MIA PaCa-2 [30]): <90%
